Source: ChEMBL document CHEMBL4732237, “Discovery of 4-alkoxy-2-aryl-6,7-dimethoxyquinolines as a new class of topoisomerase I inhibitors endowed with potent in vitro anticancer activity” (2021)

Key:
Assay type in all cases: functional
CCRF-CEM = assay: Growth inhibition of human CCRF-CEM cells incubated for 48 hrs by sulforhodamine B assay
How it was run: (§1)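 NCI five-dose screen covering 0.01–100 µM, prepared as 10-fold or ½-log dilutions from DMSO stock. Cells in RPMI 1640 with 5% FBS were exposed for 48 h at 37 °C after 24 h preincubation. Adherent cells were fixed with TCA (final 10%) and suspension cells were settled before fixing. Stain was SRB, read at 515 nm. GI50 = 50% reduction in net protein increase versus control, with Tz taken at drug addition.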

MOLT-4 [1] = assay: Growth inhibition of human MOLT-4 cells incubated for 48 hrs by sulforhodamine B assay
How it was run: (§2)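 NCI five-dose screen (0.01–100 µM; five concentrations plus control). Cells grown in RPMI 1640/5% FBS/2 mM L-glutamine and preincubated 24 h, with time-zero plates TCA-fixed. Drug exposure 48 h at 37 °C, followed by SRB protein staining and reading at 515 nm. GI50 is the concentration at [(Ti-Tz)/(C-Tz)]×100 = 50.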

NCI-H226 = assay: Growth inhibition of human NCI-H226 cells incubated for 48 hrs by sulforhodamine B assay; how it was run: as §2
NCI-H460 = assay: Growth inhibition of human NCI-H460 cells incubated for 48 hrs by sulforhodamine B assay; how it was run: as §2
NCI-H522 = assay: Growth inhibition of human NCI-H522 cells incubated for 48 hrs by sulforhodamine B assay; how it was run: as §2
HCT-116 = assay: Growth inhibition of human HCT-116 cells incubated for 48 hrs by sulforhodamine B assay; how it was run: as §1
KM12 = assay: Growth inhibition of human KM12 cells incubated for 48 hrs by sulforhodamine B assay; how it was run: as §1
SW-620 [2] = assay: Growth inhibition of human SW-620 cells incubated for 48 hrs by sulforhodamine B assay
How it was run: (§3)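 NCI five-dose assay, with drug stocks in DMSO diluted in medium to five concentrations (10-fold or ½-log series). Cells in RPMI 1640/5% FBS were pre-incubated 24 h, and time-zero plates were TCA-fixed at drug addition. After 48 h at 37 °C, cells were TCA-fixed, SRB-stained and read at 515 nm. GI50 is from [(Ti-Tz)/(C-Tz)]×100 = 50, TGI from Ti = Tz, and LC50 from [(Ti-Tz)/Tz]×100 = -50.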

LOX IMVI = assay: Growth inhibition of human LOX IMVI cells incubated for 48 hrs by sulforhodamine B assay; how it was run: as §1
Malme-3M [3] = assay: Growth inhibition of human Malme-3M cells incubated for 48 hrs by sulforhodamine B assay; how it was run: as §2
MDA-MB-435 = assay: Growth inhibition of human MDA-MB-435 cells incubated for 48 hrs by sulforhodamine B assay; how it was run: as §1
SK-MEL-28 = assay: Growth inhibition of human SK-MEL-28 cells incubated for 48 hrs by sulforhodamine B assay; how it was run: as §2
IGROV-1 = assay: Growth inhibition of human IGROV-1 cells incubated for 48 hrs by sulforhodamine B assay; how it was run: as §1
A498 [4] = assay: Growth inhibition of human A498 cells incubated for 48 hrs by sulforhodamine B assay; how it was run: as §3
ACHN = assay: Growth inhibition of human ACHN cells incubated for 48 hrs by sulforhodamine B assay; how it was run: as §1
PC-3 = assay: Growth inhibition of human PC-3 cells incubated for 48 hrs by sulforhodamine B assay; how it was run: as §2
MDA-MB-231 = assay: Growth inhibition of human MDA-MB-231 cells incubated for 48 hrs by sulforhodamine B assay; how it was run: as §1
BT-549 [5] = assay: Growth inhibition of human BT-549 cells incubated for 48 hrs by sulforhodamine B assay; how it was run: as §1
T47D = assay: Growth inhibition of human T47D cells incubated for 48 hrs by sulforhodamine B assay; how it was run: as §3
MDA-MB-468 = assay: Growth inhibition of human MDA-MB-468 cells incubated for 48 hrs by sulforhodamine B assay; how it was run: as §1
MOLT-4 [6] = assay: Growth inhibition of human MOLT-4 cells at 10 uM incubated for 48 hrs by sulforhodamine B assay relative to control; settings: read-out: GI
How it was run: (§4)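 NCI one-dose screen. Cells grown in RPMI 1640 with 5% FBS and 2 mM L-glutamine, plated and incubated 24 h at 37 °C, 5% CO2. DMSO-dissolved drug added, then 48 h further incubation. Adherent cells fixed with cold TCA, suspension cells fixed after settling. Stained with 0.4% SRB, absorbance read at 515 nm. Reported as percent growth relative to no-drug control and time-zero cell number.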

HOP-92 = assay: Growth inhibition of human HOP-92 cells at 10 uM incubated for 48 hrs by sulforhodamine B assay relative to control; settings: read-out: GI
How it was run: (§5)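 NCI-60 single-dose screen. Cells were grown in RPMI 1640 with 5% FBS and 2 mM L-glutamine and plated 24 h before drug addition. Compound was added at one concentration in DMSO-derived medium and incubated for 48 h at 37 °C in 5% CO2. Read-out was SRB protein stain at 515 nm. Result is percent growth versus the no-drug control and the time-zero cell count; values below 0 indicate lethality.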

NCI-H23 = assay: Growth inhibition of human NCI-H23 cells at 10 uM incubated for 48 hrs by sulforhodamine B assay relative to control; settings: read-out: GI; how it was run: as §4
NCI-H322M = assay: Growth inhibition of human NCI-H322M cells at 10 uM incubated for 48 hrs by sulforhodamine B assay relative to control; settings: read-out: GI; how it was run: as §4
SW-620 [7] = assay: Growth inhibition of human SW-620 cells at 10 uM incubated for 48 hrs by sulforhodamine B assay relative to control; settings: read-out: GI
How it was run: (§6)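 NCI one-dose screen across a 59-line panel. Cells were grown in RPMI 1640 with 5% FBS and 2 mM L-glutamine, plated and pre-incubated 24 h, then exposed to drug for 48 h at 37 °C, 5% CO2. Adherent cells were fixed with cold TCA (10% final), stained with 0.4% SRB in 1% acetic acid and read at 515 nm. Result is percent growth relative to no-drug control and time-zero cell count.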

U-251 = assay: Growth inhibition of human U-251 cells at 10 uM incubated for 48 hrs by sulforhodamine B assay relative to control; settings: read-out: GI; how it was run: as §6
Malme-3M [8] = assay: Growth inhibition of human Malme-3M cells at 10 uM incubated for 48 hrs by sulforhodamine B assay relative to control; settings: read-out: GI; how it was run: as §4
UACC-257 = assay: Growth inhibition of human UACC-257 cells at 10 uM incubated for 48 hrs by sulforhodamine B assay relative to control; settings: read-out: GI; how it was run: as §6
OVCAR-4 = assay: Growth inhibition of human OVCAR-4 cells at 10 uM incubated for 48 hrs by sulforhodamine B assay relative to control; settings: read-out: GI; how it was run: as §4
SK-OV-3 = assay: Growth inhibition of human SK-OV-3 cells at 10 uM incubated for 48 hrs by sulforhodamine B assay relative to control; settings: read-out: GI; how it was run: as §4
A498 [9] = assay: Growth inhibition of human A498 cells at 10 uM incubated for 48 hrs by sulforhodamine B assay relative to control; settings: read-out: GI; how it was run: as §6
TK-10 = assay: Growth inhibition of human TK-10 cells at 10 uM incubated for 48 hrs by sulforhodamine B assay relative to control; settings: read-out: GI; how it was run: as §6
BT-549 [10] = assay: Growth inhibition of human BT-549 cells at 10 uM incubated for 48 hrs by sulforhodamine B assay relative to control; settings: read-out: GI; how it was run: as §5

SMILES	GI50 (CCRF-CEM) [nM]	GI50 (MOLT-4 [1]) [nM]	GI50 (NCI-H226) [nM]	GI50 (NCI-H460) [nM]	GI50 (NCI-H522) [nM]	GI50 (HCT-116) [nM]	GI50 (KM12) [µM]	GI50 (SW-620 [2]) [µM]	GI50 (LOX IMVI) [nM]	TGI (LOX IMVI) [nM]	GI50 (Malme-3M [3]) [nM]	GI50 (MDA-MB-435) [nM]	GI50 (SK-MEL-28) [nM]	GI50 (IGROV-1) [nM]	GI50 (A498 [4]) [nM]	GI50 (ACHN) [nM]	GI50 (PC-3) [nM]	GI50 (MDA-MB-231) [nM]	GI50 (BT-549 [5]) [µM]	GI50 (T47D) [nM]	further results
COc1cc2nc(-c3ccc(C(F)(F)F)cc3)cc(OCCCN3CCCC3)c2cc1OC	1080	994	343	528	1740	456	1.34	1.62	116	275	1010	709	1200	592	1580	812	1070	565	1.99	472	GI50 (MDA-MB-468): 885 nM
COc1cc2nc(-c3ccc(Cl)cc3)cc(OCCCN3CCC(O)CC3)c2cc1OC	2650	1800	1390	955	2190	1440	3.13	3.05	227	589	1890	2050	1490	923	1520	2430	2020	665	2.79	2260	inhibition of growth at 10 µM (MOLT-4 [6]): 62%; inhibition of growth at 10 µM (HOP-92): 62%; inhibition of growth at 10 µM (NCI-H23): 62%; inhibition of growth at 10 µM (NCI-H322M): 62%; inhibition of growth at 10 µM (SW-620 [7]): 62%; inhibition of growth at 10 µM (U-251): 62%; inhibition of growth at 10 µM (Malme-3M [8]): 62%; inhibition of growth at 10 µM (UACC-257): 62%; inhibition of growth at 10 µM (OVCAR-4): 62%; inhibition of growth at 10 µM (SK-OV-3): 62%; inhibition of growth at 10 µM (A498 [9]): 62%; inhibition of growth at 10 µM (TK-10): 62%; inhibition of growth at 10 µM (BT-549 [10]): 62%; GI50 (MDA-MB-468): 1560 nM
COc1cc2nc(-c3ccc(C(F)(F)F)cc3)cc(OCCCN3CCC(O)CC3)c2cc1OC	3260	3270	1590	835	4150	671	6.87	3.53	190	447	2650	2760	2380	900	2370	3180	3660	919	6.59	2970	GI50 (MDA-MB-468): 1630 nM
COc1cc2nc(-c3ccc(C(F)(F)F)cc3)cc(OCCCN3CCOCC3)c2cc1OC	2790	2510	406	639	2520	583	3.42	3.51	141	324	1380	1200	1440	830	1510	2010	2190	498	5	654	GI50 (MDA-MB-468): 1240 nM
